In ChEMBL document CHEMBL1145920 (J Med Chem, 2003):
In brackets after ≈: the same amount, converted by molar mass. Values belong to the compound of their own block, whether it stands above or below them.

What was measured:
[1] = biological target: T1, Vascular endothelial growth factor receptor 2 (Homo sapiens, UniProt P35968); experiment: In vitro inhibitory concentration against human vascular endothelial growth factor receptor 2
In short: (§1)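 Baculovirus-expressed human kinase cytoplasmic domains; ELISA-type assay with time-resolved fluorescence readout (Eu-N1 antiphosphotyrosine antibody). […] For VEGF-R2, PLC-γ/GST fusion substrate and 15 min at 37 °C.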

[2] = biological target: T1, Vascular endothelial growth factor receptor 2; experiment: Inhibition of Vascular endothelial growth factor receptor 2 autophosphorylation by VEGF in human umbilical vein endothelial cells (HUVECs) at 10 nM; format: cell-based; details: HUVEC
In short: (§2)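 Subconfluent HUVECs serum-starved 1 h at 37 °C in EBM-2 with 0.05% BSA, with drug or DMSO present, then stimulated with 10 ng/mL human VEGF for 5 min. Lysates protein-normalized, anti-VEGF-R2 immunoprecipitated, run on SDS-PAGE, antiphosphotyrosine immunoblot, ECL.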

[3] = biological target: T1, Vascular endothelial growth factor receptor 2; experiment: Inhibition of Vascular endothelial growth factor receptor 2 autophosphorylation by VEGF in human umbilical vein endothelial cells (HUVECs) at 50 nM; format: cell-based; details: HUVEC; in short: as §2
[4] = biological target: T1, Vascular endothelial growth factor receptor 2; experiment: Inhibition of Vascular endothelial growth factor receptor 2 autophosphorylation by VEGF in human umbilical vein endothelial cells (HUVECs) at 200 nM; format: cell-based; details: HUVEC; in short: as §2
[5] = biological target: T1, Vascular endothelial growth factor receptor 2; experiment: Inhibition of Vascular endothelial growth factor receptor 2 autophosphorylation by VEGF in human umbilical vein endothelial cells (HUVECs) at 100 nM; format: cell-based; details: HUVEC; in short: as §2
[6] = Plasma level in rats at 30 mg/kg; format: ADME, organism-based; set-up: dose 30 mg/kg; details: rat
In short: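 Fasted adult male Sprague–Dawley rats (n = 3) given a single oral gavage dose at 2 mL/kg in 3:1 gelucire/PG vehicle. Plasma prepared by acetonitrile protein precipitation and analyzed by HPLC–tandem MS.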

[7] = Solubility was determined; format: physicochemical
[8] = biological target: Cyclin-dependent kinase 1/cyclin B (Homo sapiens, UniProt P06493); experiment: Inhibition of Cyclin-dependent kinase 1-cyclin B; format: protein-complex assay
In short: (§3)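 Enzymes were baculovirus-expressed recombinant human cytoplasmic domains: CDK1/cyclinB and CHK1.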

[9] = biological target: Fibroblast growth factor receptor 1 (Homo sapiens, UniProt P11362); experiment: Inhibition of Fibroblast growth factor receptor 1
Mus musculus [10] = experiment: Inhibition of murine SVR angiosarcoma in mice administered b.i.d. for 10 days; format: functional; details: oral, 240 h, read-out: MED
In short: (§4)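 Female athymic nu/nu mice, 6–8 weeks old; 1×10^6 SVR murine angiosarcoma cells implanted sc in right flank with Matrigel (1:1 v/v). At tumor volumes of 80–180 mm³, randomized (usually 8–10/group) and dosed orally b.i.d. (T = 0, 8 h), 0.35–23.8 mg/kg at 100 μL/dose; vehicles PG:Tween 80 (1:1) or 1% HOAc. Caliper tumor volumes every 3–4 days; Mann–Whitney test.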

Mus musculus [11] = experiment: In vivo antitumor activity against SVR tumor growth in nude mice by oral administration of 10 mg/kg b.i.d. for 10 days; format: functional; details: 240 h; in short: as §4
Mus musculus [12] = experiment: Antitumor activity against SVR tumor growth in mice by administration of 20 mg/kg b.i.d.; format: functional; details: oral; in short: as §4
[13] = biological target: Mitogen-activated protein kinase 14 (Homo sapiens, UniProt Q16539); experiment: Inhibition of Mitogen-activated protein kinase p38 alpha
Sequence of Mitogen-activated protein kinase 14 (Q16539 whole entry): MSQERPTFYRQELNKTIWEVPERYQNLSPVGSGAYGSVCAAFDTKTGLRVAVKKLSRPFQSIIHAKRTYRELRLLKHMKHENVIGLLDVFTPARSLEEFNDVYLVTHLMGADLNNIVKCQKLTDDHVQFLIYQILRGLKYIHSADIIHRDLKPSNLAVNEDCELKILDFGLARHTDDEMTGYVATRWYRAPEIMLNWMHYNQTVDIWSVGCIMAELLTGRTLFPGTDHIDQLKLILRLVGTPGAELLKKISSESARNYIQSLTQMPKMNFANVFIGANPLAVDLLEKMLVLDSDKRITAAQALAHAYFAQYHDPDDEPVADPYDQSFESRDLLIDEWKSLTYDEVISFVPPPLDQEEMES
In short: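 Enzyme was activated recombinant human GST-p38α.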

[14] = biological target: Protein kinase C, PKC; classical (Rattus norvegicus, UniProt P05696+P68403+P63319); experiment: Inhibition of rat brain Protein kinase C
In short: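 Enzyme was purified rat brain PKC, a mixture of the Ca2+-dependent α, β and γ isozymes.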

[15] = biological target: Serine/threonine-protein kinase Chk2 (Homo sapiens, UniProt O96017); experiment: Inhibition of Serine/threonine-protein kinase Chk2 (CDS1 receptor)
Sequence of Serine/threonine-protein kinase Chk2 (O96017 whole entry): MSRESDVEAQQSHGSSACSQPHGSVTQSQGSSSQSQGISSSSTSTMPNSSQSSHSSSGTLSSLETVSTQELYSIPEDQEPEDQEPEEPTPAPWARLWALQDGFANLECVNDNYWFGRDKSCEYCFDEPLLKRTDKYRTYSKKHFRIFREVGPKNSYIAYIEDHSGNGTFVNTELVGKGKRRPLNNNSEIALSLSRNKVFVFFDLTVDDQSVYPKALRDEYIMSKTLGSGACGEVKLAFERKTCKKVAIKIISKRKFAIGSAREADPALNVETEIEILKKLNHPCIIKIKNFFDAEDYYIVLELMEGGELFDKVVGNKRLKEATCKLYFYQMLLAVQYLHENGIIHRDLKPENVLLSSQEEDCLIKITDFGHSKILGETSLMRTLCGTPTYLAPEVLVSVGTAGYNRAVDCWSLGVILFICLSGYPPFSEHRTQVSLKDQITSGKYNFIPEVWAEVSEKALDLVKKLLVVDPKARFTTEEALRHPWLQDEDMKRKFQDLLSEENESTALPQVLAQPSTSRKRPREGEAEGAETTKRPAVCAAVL

[16] = biological target: T2, Serine/threonine-protein kinase Chk1 (Homo sapiens, UniProt O14757); experiment: Inhibition of Serine/threonine-protein kinase Chk1; in short: as §3
T2 sequence (O14757 whole entry): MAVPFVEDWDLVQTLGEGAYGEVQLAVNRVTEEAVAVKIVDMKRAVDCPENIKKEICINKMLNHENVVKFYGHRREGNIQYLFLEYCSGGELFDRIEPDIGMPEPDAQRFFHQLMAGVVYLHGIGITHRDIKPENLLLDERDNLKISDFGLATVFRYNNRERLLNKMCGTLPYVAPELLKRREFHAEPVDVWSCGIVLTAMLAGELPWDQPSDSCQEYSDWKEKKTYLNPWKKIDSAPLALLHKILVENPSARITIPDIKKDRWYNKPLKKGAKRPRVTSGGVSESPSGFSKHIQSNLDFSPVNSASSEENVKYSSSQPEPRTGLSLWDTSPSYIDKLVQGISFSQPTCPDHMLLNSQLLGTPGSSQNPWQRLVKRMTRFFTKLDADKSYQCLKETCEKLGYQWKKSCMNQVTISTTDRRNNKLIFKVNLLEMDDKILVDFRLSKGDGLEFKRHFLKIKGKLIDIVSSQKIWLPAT

[17] = biological target: Vascular endothelial growth factor receptor 3 (Homo sapiens, UniProt P35916); experiment: Inhibition of Vascular endothelial growth factor receptor 3
Sequence of Vascular endothelial growth factor receptor 3 (P35916 whole entry, the tested form may be a part): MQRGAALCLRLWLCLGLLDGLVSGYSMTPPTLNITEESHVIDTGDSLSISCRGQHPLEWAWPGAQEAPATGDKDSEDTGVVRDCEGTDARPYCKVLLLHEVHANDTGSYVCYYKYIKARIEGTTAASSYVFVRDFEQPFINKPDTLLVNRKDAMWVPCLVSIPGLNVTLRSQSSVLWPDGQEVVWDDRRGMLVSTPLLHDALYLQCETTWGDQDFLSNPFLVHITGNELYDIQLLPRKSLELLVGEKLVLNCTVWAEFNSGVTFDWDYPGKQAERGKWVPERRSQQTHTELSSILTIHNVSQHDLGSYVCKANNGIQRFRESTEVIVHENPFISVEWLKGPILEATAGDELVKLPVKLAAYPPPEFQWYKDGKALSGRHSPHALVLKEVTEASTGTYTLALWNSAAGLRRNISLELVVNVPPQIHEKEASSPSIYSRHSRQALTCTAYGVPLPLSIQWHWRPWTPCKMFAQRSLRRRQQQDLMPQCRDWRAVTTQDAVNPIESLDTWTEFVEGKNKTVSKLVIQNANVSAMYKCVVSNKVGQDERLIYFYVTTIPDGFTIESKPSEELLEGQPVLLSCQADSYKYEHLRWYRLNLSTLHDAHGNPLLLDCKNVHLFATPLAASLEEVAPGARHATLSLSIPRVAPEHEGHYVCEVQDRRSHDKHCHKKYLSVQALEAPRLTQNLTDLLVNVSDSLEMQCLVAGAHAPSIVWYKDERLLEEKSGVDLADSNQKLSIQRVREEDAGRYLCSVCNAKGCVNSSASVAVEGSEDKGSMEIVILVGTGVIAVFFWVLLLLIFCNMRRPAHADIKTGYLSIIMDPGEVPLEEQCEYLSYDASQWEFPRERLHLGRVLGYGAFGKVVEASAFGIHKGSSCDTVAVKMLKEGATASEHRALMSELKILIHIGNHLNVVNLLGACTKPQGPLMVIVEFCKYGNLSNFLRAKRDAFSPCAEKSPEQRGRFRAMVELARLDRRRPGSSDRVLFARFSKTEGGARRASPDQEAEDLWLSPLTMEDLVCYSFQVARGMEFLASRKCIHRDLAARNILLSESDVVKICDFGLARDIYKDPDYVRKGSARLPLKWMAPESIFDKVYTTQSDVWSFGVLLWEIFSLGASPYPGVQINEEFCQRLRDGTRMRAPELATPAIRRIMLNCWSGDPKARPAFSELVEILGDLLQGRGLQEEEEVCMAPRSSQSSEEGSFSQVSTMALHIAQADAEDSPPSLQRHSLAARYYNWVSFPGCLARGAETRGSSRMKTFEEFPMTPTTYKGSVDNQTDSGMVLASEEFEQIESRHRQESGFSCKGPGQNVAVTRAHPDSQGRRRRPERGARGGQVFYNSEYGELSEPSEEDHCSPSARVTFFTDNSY
In short: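 Recombinant human VEGF-R3 cytoplasmic domain was expressed in baculovirus-infected insect cells and assayed by ELISA as for VEGF-R2, with PLC-γ/GST fusion substrate. […] Read-out was Eu-antiphosphotyrosine time-resolved fluorescence.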

[18] = biological target: Vascular endothelial growth factor receptor 1 (Homo sapiens, UniProt P17948); experiment: Inhibition of Vascular endothelial growth factor receptor 1; in short: as §1
Sequence of Vascular endothelial growth factor receptor 1 (P17948 whole entry): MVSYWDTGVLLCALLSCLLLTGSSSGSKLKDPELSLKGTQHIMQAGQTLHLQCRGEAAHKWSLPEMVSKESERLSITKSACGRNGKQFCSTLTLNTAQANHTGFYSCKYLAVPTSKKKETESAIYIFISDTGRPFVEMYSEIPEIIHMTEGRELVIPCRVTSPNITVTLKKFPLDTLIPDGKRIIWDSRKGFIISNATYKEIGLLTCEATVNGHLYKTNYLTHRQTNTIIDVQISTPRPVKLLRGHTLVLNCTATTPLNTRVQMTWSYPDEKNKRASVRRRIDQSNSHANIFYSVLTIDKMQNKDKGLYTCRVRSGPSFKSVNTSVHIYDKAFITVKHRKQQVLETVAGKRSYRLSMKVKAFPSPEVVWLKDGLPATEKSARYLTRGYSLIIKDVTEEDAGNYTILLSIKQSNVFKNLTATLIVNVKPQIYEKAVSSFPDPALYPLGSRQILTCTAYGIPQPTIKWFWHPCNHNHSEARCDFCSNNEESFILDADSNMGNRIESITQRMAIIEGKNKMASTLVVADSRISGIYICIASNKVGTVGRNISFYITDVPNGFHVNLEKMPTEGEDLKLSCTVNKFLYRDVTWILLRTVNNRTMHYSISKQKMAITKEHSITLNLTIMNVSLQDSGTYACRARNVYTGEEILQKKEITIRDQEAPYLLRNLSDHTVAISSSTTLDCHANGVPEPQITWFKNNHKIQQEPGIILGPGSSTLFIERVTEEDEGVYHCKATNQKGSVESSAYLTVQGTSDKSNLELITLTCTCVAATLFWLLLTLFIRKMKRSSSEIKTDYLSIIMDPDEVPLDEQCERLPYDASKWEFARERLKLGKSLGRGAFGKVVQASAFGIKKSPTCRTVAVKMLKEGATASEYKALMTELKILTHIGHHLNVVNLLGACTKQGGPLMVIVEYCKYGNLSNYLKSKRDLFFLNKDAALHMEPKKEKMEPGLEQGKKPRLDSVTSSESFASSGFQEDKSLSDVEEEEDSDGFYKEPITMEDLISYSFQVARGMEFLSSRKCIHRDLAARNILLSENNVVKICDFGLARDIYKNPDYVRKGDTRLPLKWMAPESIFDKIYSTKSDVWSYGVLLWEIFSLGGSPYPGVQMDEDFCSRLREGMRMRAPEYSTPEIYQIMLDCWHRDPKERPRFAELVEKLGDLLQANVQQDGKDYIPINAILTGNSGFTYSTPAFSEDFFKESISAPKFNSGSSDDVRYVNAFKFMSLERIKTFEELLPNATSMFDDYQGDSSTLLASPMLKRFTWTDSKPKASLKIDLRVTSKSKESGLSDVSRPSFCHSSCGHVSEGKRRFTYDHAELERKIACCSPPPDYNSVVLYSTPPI

Angiopoietin-1 receptor = Angiopoietin-1 receptor (Homo sapiens, UniProt Q02763); experiment: Inhibition of Tyrosine protein kinase receptor TIE-2; in short: as §1
[19] = biological target: T3, Receptor-type tyrosine-protein kinase FLT3 (Homo sapiens, UniProt P36888); experiment: Inhibition of Tyrosine-protein kinase receptor FLT3 (fms-related tyrosine kinase 3) receptor
T3 sequence (P36888 whole entry): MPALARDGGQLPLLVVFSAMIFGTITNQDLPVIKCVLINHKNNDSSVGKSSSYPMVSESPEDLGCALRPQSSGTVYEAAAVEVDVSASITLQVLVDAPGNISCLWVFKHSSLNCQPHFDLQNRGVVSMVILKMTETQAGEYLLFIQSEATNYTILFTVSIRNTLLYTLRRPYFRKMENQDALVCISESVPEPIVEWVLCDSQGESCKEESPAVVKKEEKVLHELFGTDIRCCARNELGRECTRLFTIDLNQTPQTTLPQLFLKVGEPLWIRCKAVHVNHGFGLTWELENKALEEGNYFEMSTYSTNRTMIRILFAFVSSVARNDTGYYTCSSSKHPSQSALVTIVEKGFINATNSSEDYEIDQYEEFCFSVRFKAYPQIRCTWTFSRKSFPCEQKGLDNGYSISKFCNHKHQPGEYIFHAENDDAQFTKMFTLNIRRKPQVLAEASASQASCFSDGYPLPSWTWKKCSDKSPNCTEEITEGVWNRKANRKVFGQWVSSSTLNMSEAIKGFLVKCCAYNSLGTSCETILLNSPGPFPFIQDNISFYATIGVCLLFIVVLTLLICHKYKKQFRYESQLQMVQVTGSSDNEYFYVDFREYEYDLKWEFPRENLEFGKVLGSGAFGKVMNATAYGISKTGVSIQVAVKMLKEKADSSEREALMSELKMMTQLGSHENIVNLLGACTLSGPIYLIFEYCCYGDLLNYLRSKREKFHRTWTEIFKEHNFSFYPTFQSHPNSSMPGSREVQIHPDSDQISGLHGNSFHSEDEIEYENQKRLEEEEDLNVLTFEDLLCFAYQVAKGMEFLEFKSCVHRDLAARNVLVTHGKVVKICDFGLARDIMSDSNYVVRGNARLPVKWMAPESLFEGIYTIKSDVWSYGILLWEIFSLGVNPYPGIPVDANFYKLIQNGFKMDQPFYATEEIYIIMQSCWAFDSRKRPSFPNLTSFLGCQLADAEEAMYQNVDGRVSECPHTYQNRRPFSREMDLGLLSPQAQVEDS
In short: (§5)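 Recombinant human cytoplasmic kinase domains (TrkA, Flt-3) expressed in baculovirus-infected insect cells. […] Eu-N1 antiphosphotyrosine detection by time-resolved fluorescence.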

[20] = biological target: Mitogen-activated protein kinase 8 (Homo sapiens, UniProt P45983); experiment: Inhibition of c-Jun N-terminal kinase 1-beta 1
[21] = biological target: High affinity nerve growth factor receptor (Homo sapiens, UniProt P04629); experiment: Inhibition of TrkA receptor; in short: as §5
[22] = biological target: T1, Vascular endothelial growth factor receptor 2; experiment: Inhibition of human Vascular endothelial growth factor receptor 2
In short: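 Baculovirus-expressed recombinant human VEGF-R2 cytoplasmic domain was assayed by ELISA with a GST–phospholipase C-γ fusion substrate. […] Eu-N1 antiphosphotyrosine was added for 1 h at 37 °C and read by time-resolved fluorescence. IC50 came from nonlinear sigmoidal fits, averaging at least 3 determinations.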

[23] = biological target: Mast/stem cell growth factor receptor Kit (Homo sapiens, UniProt P10721); experiment: Inhibition of Proto-oncogene tyrosine-protein kinase Kit
[24] = biological target: T1, Vascular endothelial growth factor receptor 2; details: HUVEC, 100 nM
[25] = biological target: T1, Vascular endothelial growth factor receptor 2; details: HUVEC, 10 nM
[26] = biological target: T4, Vascular endothelial growth factor receptor (Homo sapiens) (UniProt P17948+P35916+P35968); details: HUVEC, 100 nM
T4 sequence (P17948 whole entry, looked up): as the sequence (P17948 whole entry) above
T4 sequence (P35916 whole entry, looked up): as the sequence (P35916 whole entry, the tested form may be a part) above
T4 sequence (P35968 whole entry, looked up): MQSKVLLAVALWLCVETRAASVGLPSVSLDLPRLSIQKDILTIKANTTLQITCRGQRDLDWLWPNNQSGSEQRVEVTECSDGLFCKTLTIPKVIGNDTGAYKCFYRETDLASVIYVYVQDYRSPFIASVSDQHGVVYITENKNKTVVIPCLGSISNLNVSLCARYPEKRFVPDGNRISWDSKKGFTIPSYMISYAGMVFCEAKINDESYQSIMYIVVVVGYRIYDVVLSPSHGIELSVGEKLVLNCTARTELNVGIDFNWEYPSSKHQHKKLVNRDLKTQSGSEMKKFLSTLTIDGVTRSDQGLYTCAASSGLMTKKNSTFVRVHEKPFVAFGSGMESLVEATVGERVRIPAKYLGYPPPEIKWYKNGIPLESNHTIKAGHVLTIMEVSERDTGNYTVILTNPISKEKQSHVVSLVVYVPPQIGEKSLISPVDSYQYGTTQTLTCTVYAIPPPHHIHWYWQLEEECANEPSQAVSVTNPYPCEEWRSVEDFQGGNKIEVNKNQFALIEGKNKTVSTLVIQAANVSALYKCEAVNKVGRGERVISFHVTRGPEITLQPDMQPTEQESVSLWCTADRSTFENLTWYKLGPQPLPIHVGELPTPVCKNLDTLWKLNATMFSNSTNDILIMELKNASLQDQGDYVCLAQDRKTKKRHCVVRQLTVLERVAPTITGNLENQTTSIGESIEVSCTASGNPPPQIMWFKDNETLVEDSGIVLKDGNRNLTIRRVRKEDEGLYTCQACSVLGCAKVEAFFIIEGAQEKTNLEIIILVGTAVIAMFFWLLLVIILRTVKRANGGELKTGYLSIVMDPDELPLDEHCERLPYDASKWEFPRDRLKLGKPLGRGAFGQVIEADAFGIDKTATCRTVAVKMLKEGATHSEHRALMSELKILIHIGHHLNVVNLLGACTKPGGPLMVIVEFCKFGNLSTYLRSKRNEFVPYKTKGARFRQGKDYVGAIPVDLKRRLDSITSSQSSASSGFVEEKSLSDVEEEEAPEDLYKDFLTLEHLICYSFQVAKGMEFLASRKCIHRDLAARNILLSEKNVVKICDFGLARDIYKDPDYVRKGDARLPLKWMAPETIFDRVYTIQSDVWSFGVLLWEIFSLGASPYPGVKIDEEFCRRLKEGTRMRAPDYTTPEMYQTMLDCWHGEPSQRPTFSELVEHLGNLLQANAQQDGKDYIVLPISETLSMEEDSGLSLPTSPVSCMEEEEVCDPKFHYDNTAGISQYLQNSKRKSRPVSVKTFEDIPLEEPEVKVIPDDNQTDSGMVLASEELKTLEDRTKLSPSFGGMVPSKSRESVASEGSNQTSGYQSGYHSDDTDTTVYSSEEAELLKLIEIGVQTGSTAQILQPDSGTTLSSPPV

[27] = biological target: T4, Vascular endothelial growth factor receptor (Homo sapiens); details: HUVEC, 40 nM
[28] = biological target: T4, Vascular endothelial growth factor receptor (Homo sapiens); details: Capillary, HUVEC, 400 nM
Mus musculus [29] = experiment: Antitumor activity against SVR tumor growth in mice by administration of 23.8 mg/kg b.i.d.; format: functional; details: oral; in short: as §4

T1 sequence (P35968 whole entry, the tested form may be a part): as the sequence (P35968 whole entry, looked up) above

- IC50 [1]: 414 nM
Structure (SMILES): O=C1NCc2c3c(c4[nH]c5ccccc5c4c21)Cc1ccccc1-3

- IC50 [1]: 35 nM
Structure (SMILES): CCC(CC)OCc1ccc2c(c1)c1c3c(c4c(c1n2CCCO)Cc1ccccc1-4)C(=O)NC3

- IC50 [1]: 55 nM
Structure (SMILES): CC(C)OCc1ccc2[nH]c3c4c(c5c(c3c2c1)CNC5=O)-c1ccccc1C4

- IC50 [1]: 104 nM
Structure (SMILES): O=C1NCc2c1c1c(c3c2c2cc(Br)ccc2n3CCCO)Cc2ccccc2-1

- IC50 [1]: 163 nM
Structure (SMILES): Cc1ccc2c(c1)c1c3c(c4c(c1n2CCCO)Cc1ccccc1-4)C(=O)NC3

- IC50 [1]: 110 nM
Structure (SMILES): O=C1NCc2c1c1c(c3[nH]c4ccccc4c23)Cc2ccccc2-1

- IC50 [1]: 276 nM
Structure (SMILES): CC(C)CCOCc1ccc2c(c1)c1c3c(c4c(c1n2CCCO)Cc1ccccc1-4)C(=O)NC3

- IC50 [1]: 309 nM
Structure (SMILES): CC(C)[S+]([O-])Cc1ccc2c(c1)c1c3c(c4c(c1n2CCCO)Cc1ccccc1-4)C(=O)NC3 (configuration not stated)

- IC50 [1]: 187 nM
Structure (SMILES): CC(=O)c1ccc2c(c1)c1c3c(c4c(c1n2CCCO)Cc1ccccc1-4)C(=O)NC3

- IC50 [1]: 105 nM
Structure (SMILES): O=Cc1ccc2c(c1)c1c3c(c4c(c1n2CCCO)Cc1ccccc1-4)C(=O)NC3

- inhibition [2]: 100%
- inhibition [3]: 100%
Structure (SMILES): CC(C)(C)OCc1ccc2c(c1)c1c3c(c4c(c1n2CCCO)Cc1ccccc1-4)C(=O)NC3

- inhibition [4]: 100%
Structure (SMILES): CC(C)SCc1ccc2c(c1)c1c3c(c4c(c1n2CCCO)Cc1ccccc1-4)C(=O)NC3

- inhibition [4]: 100%
Structure (SMILES): CCCCOCc1ccc2c(c1)c1c3c(c4c(c1n2CCCO)Cc1ccccc1-4)C(=O)NC3

- inhibition [4]: 100%
Structure (SMILES): CCCOCc1ccc2c(c1)c1c3c(c4c(c1n2CCCO)Cc1ccccc1-4)C(=O)NC3

- inhibition [2]: 75%
- inhibition [5]: 100%
Structure (SMILES): CCOCc1ccc2c(c1)c1c3c(c4c(c1n2CCCO)Cc1ccccc1-4)C(=O)NC3

- inhibition [4]: 100%
Structure (SMILES): CCSCc1ccc2c(c1)c1c3c(c4c(c1n2CCCO)Cc1ccccc1-4)C(=O)NC3

- inhibition [3]: 100%
Structure (SMILES): CC[C@@H](C)OCc1ccc2c(c1)c1c3c(c4c(c1n2CCCO)Cc1ccccc1-4)C(=O)NC3

- inhibition [3]: 100%
Structure (SMILES): CC[C@H](C)OCc1ccc2c(c1)c1c3c(c4c(c1n2CCCO)Cc1ccccc1-4)C(=O)NC3

- inhibition [2]: 25%
- inhibition [5]: 100%
Structure (SMILES): COC(C)c1ccc2c(c1)c1c3c(c4c(c1n2CCCO)Cc1ccccc1-4)C(=O)NC3 (configuration not stated)

- Cmax [6]: 100 ng/mL
- solubility [7]: 10 µg/mL (≈ 22.7 µM)
- IC50 [8]: > 10000 nM
- IC50 [9]: 162 nM
- IC50 [13]: > 10000 nM
- IC50 [14]: > 10000 nM
- IC50 [15]: > 3000 nM
- IC50 [16]: > 3000 nM
- IC50 [17]: 4 nM
- IC50 [18]: 16 nM
- IC50 (Angiopoietin-1 receptor): > 10000 nM
- IC50 [19]: 1.6 nM
- IC50 [20]: 448 nM
- IC50 [21]: > 3000 nM
- IC50 [22]: 8 nM
- IC50 [23]: 57 nM
- inhibition [24]: 100%
- inhibition [25]: 75%
- inhibition [26]: 75%
- inhibition [27]: 21%
- inhibition [28]: 89%
Structure (SMILES): CC(C)OCc1ccc2c(c1)c1c3c(c4c(c1n2CCCO)Cc1ccccc1-4)C(=O)NC3 [CEP-5214]
- minimal effective dose (Mus musculus [10]): 3 mg/kg
- inhibition in vivo at 10 mg/kg (Mus musculus [11]): 57%
- inhibition in vivo at 20 mg/kg (Mus musculus [12]): 70%

Structure (SMILES): CC(C)OCc1ccc2c(c1)c1c3c(c4c(c1n2CCCOC(=O)CN(C)C)Cc1ccccc1-4)C(=O)NC3 [CEP-7055]
- inhibition in vivo at 23.8 mg/kg (Mus musculus [29]): 70%
